From ChEMBL document CHEMBL2169799, “Synthesis and characterization of a novel prostate cancer-targeted phosphatidylinositol-3-kinase inhibitor prodrug” (J Med Chem, 2012)
The source made the active and inactive calls. The calls are words filed in the database; no cut-off is given here. *1 amine or outer side, *2 acyl side, *3 side chain or, on linkers, in order; H or OH if unused. Where a SMILES comes first, the peptide text is derived from it. The star is where a group is joined. X1 = O=c1cc(N2CCOCC2)oc2c(-c3ccc(CO*)cc3)cccc12; Morpholide = C1CN(*)CCO1; CO = O=C([*:1])[*:2]

Experiments:
C4-2 [1] = test: Inhibition of PI3 kinase in human C4-2 cells assessed as complete reduction of p-Akt T308 level at 30 µM after 30 mins by Western blotting; type: cell-based
BT-549 [2] = test: Inhibition of PI3 kinase in human BT549 cells assessed as complete reduction of p-Akt T308 level at 30 µM after 30 mins by Western blotting; type: cell-based
BT-549 [3] = test: Inhibition of PI3 kinase in human BT549 cells assessed as reduction of p-Akt T308 level after 30 mins by Western blotting; type: cell-based
C4-2 [4] = test: Inhibition of PI3 kinase in human C4-2 cells assessed as reduction of p-Akt T308 level after 30 mins by Western blotting; type: cell-based
C4-2 [5] = test: Inhibition of PI3 kinase in human C4-2 cells assessed as reduction of p-Akt T308 level at 30 uM by Western blotting; type: cell-based; conditions: TDE = time-dependent effect
U-87 = test: Inhibition of PI3 kinase in human U-87 cells assessed as reduction of p-Akt T308 level after 3 hrs by Western blotting; type: cell-based
Procedure, shortened: (§1)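 Cells at ~80% confluence (48 h after seeding 4×10^5 per 6 cm dish), kept serum-free (LNCaP in T-Medium with 2.5% FBS; U-87 MG in DMEM) and dosed over a concentration range for 3 h, PBS control; p-Akt T308 by Western blot, three independent experiments.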

C4-2 [6] = test: Inhibition of PI3 kinase in human C4-2 cells expressing Luc-BAD assessed as reduction of p-Akt T308 level after 3 hrs by Western blotting; type: cell-based
Procedure, shortened: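 Serum-free C4-2LucBAD cells (18 h starvation, RPMI 1640 base) dosed over a concentration range for 3 h, PBS control; p-Akt T308 immunoblot of lysates.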

[7] = Prodrug activation in medium conditioned with human BT549 cells assessed as concentration of 4-(2-morpholino-4-oxo-4H-chromen-8-yl) benzyl-2-amino-4-methylpentanoate at 30 uM from 30 mins to 6 hrs by LC-ESI-MS analysis; type: cell-based; conditions: bt-549, 30 µM
Procedure, shortened: (§2)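 Serum-free C4-2 or BT-549 cultures given compound, PBS control; media sampled at 30 min, 3 and 6 h. Released drug quantified by C18 UHPLC (water/methanol, 0.1% formic acid gradient) with positive ESI high-resolution Orbitrap MS at mass 496.2569, against standard curve; means ± SEM, n=3.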

BT-549 [8] = test: Inhibition of PI3 kinase in human BT549 cells exposed to 10 uM compound pre-incubated in absence of PSA for 6 hrs assessed as reduction of p-Akt T308 levels after 30 mins by Western blotting; type: cell-based
Procedure, shortened: (§3)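 Compound pre-incubated 6 h at 37 °C in 50 mM Tris-HCl, 0.1 M NaCl, pH 7.8 with purified active human semen PSA (0–104 ng/mL), then added to BT-549 cells for 30 min, DMSO control; p-Akt T308 Western blot, three independent experiments.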

BT-549 [9] = test: Inhibition of PI3 kinase in human BT549 cells assessed as reduction of p-Akt T308 level at 30 uM after 30 mins to 6 hrs by Western blotting; type: cell-based
Procedure, shortened: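 Serum-free BT-549 cells (RPMI 1640, 10% FBS, insulin during growth) exposed from 30 min to 6 h, PBS control; p-Akt T308 Western blot of cleared lysates, representative of three independent experiments.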

BT-549 [10] = test: Inhibition of PI3 kinase in human BT549 cells exposed to BT549 cells conditioned medium pre-incubated with compound for 6 hrs assessed as reduction of p-Akt T308 level by Western blotting; type: cell-based
Procedure, shortened: (§4)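 Compound incubated 6 h at 37 °C, 5% CO2 in serum-free medium on C4-2 or BT-549 cells; medium then transferred to BT-549 cells for 3 h, PBS control; p-Akt T308 by Western blot.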

LNCaP C4-2 [11] = test: Induction of apoptosis in human C4-2 cells expressing Luc-BAD assessed as increase in caspase activity at 3 to 50 uM after 6 hrs by Caspase 3 assay; type: functional, cell-based
Procedure, shortened: (§5)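 C4-2LucBAD cells seeded 4×10^5 per 6 cm dish, grown 48 h in RPMI 1640/10% FBS to ~80% confluence, then serum-free 18 h; treated 6 h (DMSO control). Caspase 3 fluorescence read every 15 min for 1 h, arbitrary units, means ± SEM, n=2; cleaved PARP (89 kDa) by Western blot of same samples.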

LNCaP C4-2 [12] = test: Induction of apoptosis in human C4-2 cells expressing Luc-BAD assessed as increase in cleavage of PARP at 3 to 50 uM after 6 hrs by Western blotting; type: functional, cell-based; procedure, shortened: as §5
BT-549 [13] = test: Inhibition of PI3 kinase in human BT549 cells exposed to C4-2 cells conditioned medium pre-incubated with compound for 6 hrs assessed as reduction of p-Akt T308 level by Western blotting; type: cell-based; procedure, shortened: as §4
BT-549 [14] = test: Inhibition of PI3 kinase in human BT549 cells assessed as reduction of p-Akt T308 level after 3 hrs by Western blotting; type: cell-based; procedure, shortened: as §1
LNCaP = test: Inhibition of PI3 kinase in human LNCaP cells assessed as reduction of p-Akt T308 level after 3 hrs by Western blotting; type: cell-based; procedure, shortened: as §1
BT-549 [15] = test: Inhibition of PI3 kinase in human BT549 cells exposed to 10 uM compound pre-incubated with 0.5 to 10^4 ng/mL PSA for 6 hrs assessed as reduction of p-Akt T308 levels after 30 mins by Western blotting; type: cell-based; procedure, shortened: as §3
[16] = Prodrug activation in medium conditioned with human C4-2 cells assessed as concentration of 4-(2-morpholino-4-oxo-4H-chromen-8-yl) benzyl-2-amino-4-methylpentanoate at 30 uM from 30 mins to 6 hrs by LC-ESI-MS analysis; type: cell-based; conditions: c4-2, 30 µM; procedure, shortened: as §2
C4-2 [17] = test: Inhibition of PI3 kinase in human C4-2 cells assessed as reduction of p-Akt T308 level after 3 hrs by Western blotting; type: cell-based

Drug metabolism [7] | Drug metabolism [16] | SMILES | inhibition (C4-2 [1]) | inhibition (BT-549 [2]) | inhibition (BT-549 [3]) | inhibition (C4-2 [4]) | inhibition (C4-2 [5]) | inhibition (U-87) | inhibition (C4-2 [6]) | inhibition (BT-549 [8]) | inhibition (BT-549 [9]) | inhibition (BT-549 [10]) | Activity (LNCaP C4-2 [11]) | Activity (LNCaP C4-2 [12]) | inhibition (BT-549 [13]) | inhibition (BT-549 [14]) | inhibition (LNCaP) | inhibition (BT-549 [15]) | inhibition (C4-2 [17])
 |  | CC(C)C[C@H](N)C(=O)OCc1ccc(-c2cccc3c(=O)cc(N4CCOCC4)oc23)cc1 | Active | Active | Dose-dependent effect | Dose-dependent effect |  |  |  |  |  |  |  |  |  |  |  |  | 
Not Active | Active | CC(C)C[C@H](NC(=O)[C@H](CCCCN)NC(=O)[C@H](CO)NC(=O)[C@H](CO)NC(=O)[C@H](Cc1cnc[nH]1)NC(=O)[C@H](CCC(=O)O)NC(=O)[C@H](CC(C)C)NC(=O)N1CCOCC1)C(=O)N[C@@H](CCC(N)=O)C(=O)N[C@@H](CC(C)C)C(=O)OCc1ccc(-c2cccc3c(=O)cc(N4CCOCC4)oc23)cc1 ({Morpholide-CO}-LEHSSKLQL-X1) |  |  |  |  | tde | inactive | Dose-dependent effect | inactive | inactive | inactive | Active | Active | Active | inactive | Dose-dependent effect | Active | Dose-dependent effect
